Only a selection was taken, and hits are over-represented in it overall.
L major viab – Leishmania major promastigote growth inhibition, primary screen. Leishmania major promastigotes, resazurin fluorescence viability. inhibition, % at 10 µM. 9% of 200,000 active. AID 1063, 2008; in the data active means inhibition above about 50%;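 further: promastigotes grown with compound for 44 hours at 28 °C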
HSF1 inh – HSF1 inhibitors in luciferase reporter cells, primary screen, cell-based, NIH3T3, luminescence. NIH3T3-HGL HSE-luciferase, MG132-induced, luminescence 8 h; stronger effect = lower value. activity change, negative = inhibition, % at 7.5 µM (by protocol). 0.77% of 300,000 active. AID 2098, 2009;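 active means more than half of replicate wells show activity change below -50%, luminescence cut by over half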;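 further: luciferase reports HSF-1 transcriptional activity via heat shock element; 0% = median of DMSO wells and -100% = zero luminescence signal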
T cruzi inh – inhibitors of intracellular T. cruzi growth, primary screen, luminescence, NIH3T3 host cells | T. cruzi beta-gal in NIH3T3, 90 h | inhibition, % (concentration not given with the values) | 1.4% of 300,000 active | AID 1885, 2009;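 active means mean inhibition across valid replicates above about 55%, limit read from the data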;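 further: signal also drops with host cell toxicity which is not excluded here; 0% = plate median of DMSO wells and 100% = zero luminescence signal; higher percent means less beta-gal luminescence so fewer parasites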
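compound dosing = single 50 nL compound addition per well in DMSO | material = NIH/3T3 host cells with β-galactosidase reporter T. cruzi | input = 5,000 host fibroblasts per well | timing = ≥90 h infection period, 3 h prior cell attachment | read-out basis = percent inhibition of parasite-derived β-gal signal | detection = GalScreen β-gal luminescence, detergent lysis, 60 min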
Hsp70 act – Hsp70 transcriptional activators, primary screen, cell-based, HeLa, Hsp70 promoter luciferase, luminescence, 10 µM | activation, % at 10 µM | HeLa Hsp70 promoter luciferase reporter; scaled: vehicle 0, proteasome-inhibitor control 100% | 0.04% of 200,000 active;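 active means activation above the mean across all tested compounds plus 3 SD, cutoff set per campaign, cut at about 5.5% in these data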;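 further: 100% = MG132 at 30 µM as the positive control and 0% = DMSO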
HSF-1 act – HSF-1 activators, primary screen, NIH3T3-HGL cells, MG132 stress, luminescence, single point | activation, % at 9 µM | NIH3T3-HGL HSF-1 luciferase reporter, 8 h; 100% = twice DMSO control signal | 1.7% of 300,000 active;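 active means mean replicate activation of at least 50% with a set share of replicates each reaching 50%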;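 further: 0% = median of the neutral control wells and 100% = twice that signal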
Numbers without * were called inactive; . = not tested or not shown.

SMILES	L major viab	HSF1 inh	T cruzi inh	Hsp70 act	HSF-1 act
Cc1ccc(NC(=O)c2ccc(Cl)c(S(=O)(=O)N3CCCCCC3)c2)nc1	.	2	33	.	6
CC(Oc1ccc(F)cc1Br)c1nc2ccccc2c(=O)[nH]1 (configuration not stated)	.	25	1	.	65*
O=[N+]([O-])c1ccccc1OCC(O)CN1CCN(CC(O)COc2ccccc2[N+](=O)[O-])CC1 (configuration not stated)	.	-9	9	.	-4
Cc1c(C(=O)Nc2cccc([N+](=O)[O-])c2)csc1-c1ccccc1	-2	18	60*	0	41
COc1ccc(C(CC(=O)c2ccccc2)CC(=O)c2ccccc2)cc1OC	51*	7	2	0	10
C[C@H](NC(=O)C1CC(=O)N(c2ccc3c(c2)OCCO3)C1)C(=O)NCc1ccco1 (some centres not stated)	.	-1	-8	.	0
COc1ccccc1C(=O)NCC(=O)N/N=C/c1ccncc1	1	7	-5	0	10
COc1ccc(CCN(Cc2cccs2)S(=O)(=O)c2ccc(-n3cnnn3)c(OC)c2)cc1OC	10	-3	33	0	-5
CCC(C)NC(=O)C1CCN(S(=O)(=O)c2cc([N+](=O)[O-])ccc2Cl)CC1 (configuration not stated)	.	3	-7	.	-8
CCN1C(=O)/C(=C2/Sc3ccc(OC)cc3N2C)SC1=Nc1cccc(O)c1	99*	2	48	0	24
CCCN(CCC)C(=O)c1cc2c(=O)[nH]c3ccc(C)cc3c2s1	5	6	17	0	3
O=C(C1CCN(CCCc2ccccc2)CC1)N1CCCCC1	-6	-12	12	0	6
COc1ccc(NC(=O)c2cnc(C)cn2)c2ncccc12	86*	-3	-13	0	4
O=[N+]([O-])c1ccc(-c2cn3ccccc3n2)cc1	.	-2	-26	.	9
CC(C)CN(C(=O)COC(=O)C(C)N1C(=O)c2ccccc2C1=O)c1c(N)n(Cc2ccccc2)c(=O)[nH]c1=O (configuration not stated)	.	1	-11	.	-2
COc1cc(-c2nnc3sc(C4CCCCC4)nn23)cc(OC)c1OC	49	1	22	0	-2
Cc1cc(OCC(=O)N(Cc2ccco2)C2CCS(=O)(=O)C2)cc(C)c1Cl (configuration not stated)	.	11	20	.	57*
COc1cccc2[nH]c3c(N4CCC(C(N)=O)CC4)ncnc3c12	20	-5	-1	0	5
COc1cc(C(=O)Nc2nc3ccc(S(=O)(=O)N4CCOCC4)cc3s2)cc(OC)c1OC	61*	-9	-7	0	-6
CCOc1ccc(N2C(=O)C(Cl)=C(Nc3ccccc3O)C2=O)cc1	2	44	-21	0	67*
Cc1ncc(CN2CCC(CO)(CCc3ccccc3)CC2)s1	84*	-2	11	0	21
O=C(c1nc(-c2ccccc2)n(-c2ccccc2)n1)N1CCN(S(=O)(=O)c2ccccc2)CC1	58*	-7	4	0	28
CN(CC(O)COc1ccc(S(=O)(=O)N2CCOCC2)cc1)C1CCCCC1 (configuration not stated)	97*	7	10	0	7
CN1CCN(S(=O)(=O)c2ccc(Cl)cc2)CC1	.	0	-3	.	0
Cc1ccc(S(=O)(=O)NCCC(=O)OCC(=O)NC(=O)c2cccn2C)cc1	.	-3	-6	.	-20
SMILES	L major viab	HSF1 inh	T cruzi inh	Hsp70 act	HSF-1 act
Nc1ccc2nc(-c3ccccc3)c(-c3ccccc3)nc2c1	.	1	9	.	-4
CCN(CCCNC(=O)CC(C(=O)N1CCc2ccccc21)n1ccnc1)c1ccccc1 (configuration not stated)	100*	0	29	0	8
c1ccc2c(c1)[nH]c1c(N3CCSCC3)ncnc12	86*	.	.	1	.
C=C1CCC2C(C)(C)[C@@H](O)CC[C@@]2(C)[C@@H]1COc1ccc2ccc(=O)oc2c1 (some centres not stated)	.	-2	41	.	-8
Oc1[nH]c2ccc(Br)cc2c1N=NC(=S)N1CCOCC1	.	236	55*	.	240*
O=C(CSc1nc2ccccc2c(=O)n1-c1ccccc1Cl)Nc1cccc(S(=O)(=O)N2CCOCC2)c1	20	-2	15	0	19
O=C1CCN(Cc2ccc(Br)cc2)CCN1[C@H](CO)Cc1ccccc1	.	4	14	.	2
Cc1ccc(S(=O)(=O)c2c(N)n(/N=C/c3ccco3)c3nc4ccccc4nc23)cc1C	79*	9	46	0	29
